Laboratory results reported in ChEMBL document CHEMBL2390862, “Enmein-type diterpenoid analogs from natural kaurene-type oridonin: Synthesis and their antitumor biological evaluation” (Eur J Med Chem, 2013).

Columns and labels:
[1] = tested on: Bel-7402; test: Induction of apoptosis in human Bel7402 cells assessed as early apoptotic cells at 0.15 uM after 2 days by Annexin-V/FITC-propidium iodide staining-based flow cytometry (reference value: 2.6 %); assay type: functional
[2] = tested on: Bel-7402; test: Cell cycle arrest in human Bel7402 cells assessed as accumulation at G1 phase at 0.3 uM after 48 hrs by propidium iodide staining-based FACS analysis (reference value: 48.23 %); assay type: functional
Method in brief: (§1)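 Bel-7402 cells seeded at 5.0 × 10³ cells/well and incubated 24 h at 37 °C, then exposed to test compound or DMSO solvent control for 48 h. Cells fixed in 70% ethanol, RNase-treated, PI-stained; DNA content of nuclei measured by flow cytometry.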

[3] = tested on: Bel-7402; test: Induction of apoptosis in human Bel7402 cells assessed as necrotic cells at 0.15 uM after 2 days by Annexin-V/FITC-propidium iodide staining-based flow cytometry (reference value: 1.1 %); assay type: functional
[4] = tested on: Bel-7402; test: Induction of apoptosis in human Bel7402 cells assessed as viable cells at 0.6 uM after 2 days by Annexin-V/FITC-propidium iodide staining-based flow cytometry (reference value: 94.1 %); assay type: functional; conditions: Bel-7402, 48 h, read-out: Activity
[5] = tested on: Bel-7402; test: Induction of apoptosis in human Bel7402 cells assessed as reduction in Bcl2 expression after 48 hrs by Western blotting analysis; assay type: functional, cell-based
Method in brief: (§2)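 Bel-7402 cells treated with vehicle control or compound at 0.15, 0.3 or […] (so in the source). Lysates at […] protein per lane (so in the source) separated by 10% SDS-PAGE, transferred to nitrocellulose and immunoblotted, with β-actin measured as reference. Significance vs. vehicle control marked at P < 0.05 and P < 0.01.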

[6] = Cytotoxicity against human CaEs17 cells after 72 hrs by MTT assay; assay type: functional, cell-based; conditions: CaEs17, 72 h
Method in brief: (§3)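 K562, CaEs-17, Bel-7402 and MGC-803 cells in log phase seeded at 5 × 10⁴ cells/mL, incubated with or without test compounds at 37 °C, 5% CO₂; after 72 h MTT (5 mg/mL stock) added for 4 h, formazan dissolved in DMSO, OD read at 490 nm. Negative reference 0.1% DMSO, Taxol positive control. IC50 as mean ± S.D. of three independent experiments.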

[7] = tested on: Bel-7402; test: Cell cycle arrest in human Bel7402 cells assessed as accumulation at G2/M phase at 0.15 uM after 48 hrs by propidium iodide staining-based FACS analysis (reference value: 12.60 %); assay type: functional; method in brief: as §1
[8] = tested on: Bel-7402; test: Cell cycle arrest in human Bel7402 cells assessed as accumulation at S phase at 0.15 uM after 48 hrs by propidium iodide staining-based FACS analysis (reference value: 39.17 %); assay type: functional; method in brief: as §1
[9] = tested on: Bel-7402; test: Induction of apoptosis in human Bel7402 cells assessed as increase in caspase 3 expression after 48 hrs by Western blotting analysis; assay type: functional, cell-based; method in brief: as §2
[10] = tested on: Bel-7402; test: Induction of apoptosis in human Bel7402 cells assessed as early apoptotic cells at 0.3 uM after 2 days by Annexin-V/FITC-propidium iodide staining-based flow cytometry (reference value: 2.6 %); assay type: functional
[11] = tested on: Bel-7402; test: Cell cycle arrest in human Bel7402 cells assessed as accumulation at G2/M phase at 0.6 uM after 48 hrs by propidium iodide staining-based FACS analysis (reference value: 12.60 %); assay type: functional; method in brief: as §1
[12] = tested on: Bel-7402; test: Cell cycle arrest in human Bel7402 cells assessed as accumulation at S phase at 0.6 uM after 48 hrs by propidium iodide staining-based FACS analysis (reference value: 39.17 %).; assay type: functional; method in brief: as §1
[13] = tested on: Bel-7402; test: Induction of apoptosis in human Bel7402 cells assessed as increase in Fas expression after 48 hrs by Western blotting analysis; assay type: functional, cell-based; method in brief: as §2
[14] = tested on: Bel-7402; test: Induction of apoptosis in human Bel7402 cells assessed as viable cells at 0.3 uM after 2 days by Annexin-V/FITC-propidium iodide staining-based flow cytometry (reference value: 94.1 %); assay type: functional; conditions: Bel-7402, 48 h, read-out: Activity
[15] = tested on: Bel-7402; test: Cell cycle arrest in human Bel7402 cells assessed as accumulation at G1 phase at 0.6 uM after 48 hrs by propidium iodide staining-based FACS analysis (reference value: 48.23 %); assay type: functional; method in brief: as §1
[16] = tested on: Bel-7402; test: Induction of apoptosis in human Bel7402 cells assessed as late apoptotic cells at 0.15 uM after 2 days by Annexin-V/FITC-propidium iodide staining-based flow cytometry (reference value: 2.2 %); assay type: functional
[17] = tested on: Bel-7402; test: Induction of apoptosis in human Bel7402 cells assessed as late apoptotic cells at 0.3 uM after 2 days by Annexin-V/FITC-propidium iodide staining-based flow cytometry (reference value: 2.2 %); assay type: functional
[18] = tested on: Bel-7402; test: Induction of apoptosis in human Bel7402 cells at 0.15 uM after 48 hrs by propidium iodide staining-based FACS analysis (reference value: 1.67 %); assay type: functional; method in brief: as §1
[19] = tested on: Bel-7402; test: Induction of apoptosis in human Bel7402 cells after 2 days by Annexin-V/FITC-propidium iodide staining-based flow cytometry; assay type: functional, cell-based
[20] = tested on: Bel-7402; test: Induction of apoptosis in human Bel7402 cells assessed as early and late apoptotic cells at 0.15 uM after 2 days by Annexin-V/FITC-propidium iodide staining-based flow cytometry (reference value: 4.8 %); assay type: functional
[21] = tested on: Bel-7402; test: Induction of apoptosis in human Bel7402 cells assessed as increase in caspase 8 expression after 48 hrs by Western blotting analysis; assay type: functional, cell-based; method in brief: as §2
[22] = tested on: Bel-7402; test: Cytotoxicity against human Bel7402 cells after 72 hrs by MTT assay; assay type: functional, cell-based; conditions: Bel-7402, 72 h; method in brief: as §3
[23] = tested on: Bel-7402; test: Cell cycle arrest in human Bel7402 cells assessed as accumulation at S phase at 0.3 uM after 48 hrs by propidium iodide staining-based FACS analysis (reference value: 39.17 %); assay type: functional; method in brief: as §1
[24] = tested on: MGC-803; test: Cytotoxicity against human MGC803 cells after 72 hrs by MTT assay; assay type: functional, cell-based; conditions: MGC-803, 72 h; method in brief: as §3
[25] = tested on: Bel-7402; test: Induction of apoptosis in human Bel7402 cells assessed as early apoptotic cells at 0.6 uM after 2 days by Annexin-V/FITC-propidium iodide staining-based flow cytometry (reference value: 2.6 %); assay type: functional
[26] = tested on: Bel-7402; test: Induction of apoptosis in human Bel7402 cells assessed as necrotic cells at 0.6 uM after 2 days by Annexin-V/FITC-propidium iodide staining-based flow cytometry (reference value: 1.1 %); assay type: functional
[27] = tested on: Bel-7402; test: Induction of apoptosis in human Bel7402 cells assessed as viable cells at 0.15 uM after 2 days by Annexin-V/FITC-propidium iodide staining-based flow cytometry (reference value: 94.1 %); assay type: functional; conditions: Bel-7402, 48 h, read-out: Activity
[28] = tested on: Bel-7402; test: Induction of apoptosis in human Bel7402 cells assessed as increase in caspase 9 expression after 48 hrs by Western blotting analysis; assay type: functional, cell-based; method in brief: as §2
[29] = tested on: Bel-7402; test: Induction of mitochondrial membrane depolarization in human Bel7402 cells assessed as normal cells at 0.3 uM after 48 hrs by JC-1 staining-based flow cytometry; assay type: functional
[30] = tested on: K562; test: Cytotoxicity against human K562 cells after 72 hrs by MTT assay; assay type: functional, cell-based; conditions: K562, 72 h; method in brief: as §3
[31] = tested on: Bel-7402; test: Induction of apoptosis in human Bel7402 cells assessed as early and late apoptotic cells at 0.3 uM after 2 days by Annexin-V/FITC-propidium iodide staining-based flow cytometry (reference value: 4.8 %); assay type: functional
[32] = tested on: Bel-7402; test: Induction of mitochondrial membrane depolarization in human Bel7402 cells assessed as normal cells at 0.6 uM after 48 hrs by JC-1 staining-based flow cytometry; assay type: functional
[33] = tested on: Bel-7402; test: Induction of apoptosis in human Bel7402 cells assessed as late apoptotic cells at 0.6 uM after 2 days by Annexin-V/FITC-propidium iodide staining-based flow cytometry (reference value: 2.2 %); assay type: functional
[34] = tested on: Bel-7402; test: Induction of apoptosis in human Bel7402 cells at 0.3 uM after 48 hrs by propidium iodide staining-based FACS analysis (reference value: 1.67 %); assay type: functional; method in brief: as §1
[35] = tested on: Bel-7402; test: Cell cycle arrest in human Bel7402 cells assessed as accumulation at G2/M phase at 0.3 uM after 48 hrs by propidium iodide staining-based FACS analysis (reference value: 12.60 %); assay type: functional; method in brief: as §1
[36] = tested on: Bel-7402; test: Induction of apoptosis in human Bel7402 cells assessed as early and late apoptotic cells at 0.6 uM after 2 days by Annexin-V/FITC-propidium iodide staining-based flow cytometry (reference value: 4.8 %); assay type: functional
[37] = tested on: Bel-7402; test: Induction of apoptosis in human Bel7402 cells assessed as necrotic cells at 0.3 uM after 2 days by Annexin-V/FITC-propidium iodide staining-based flow cytometry (reference value: 1.1 %); assay type: functional
[38] = tested on: Bel-7402; test: Induction of apoptosis in human Bel7402 cells assessed as increase in cytochrome C expression after 48 hrs by Western blotting analysis; assay type: functional, cell-based; method in brief: as §2
[39] = tested on: Bel-7402; test: Induction of apoptosis in human Bel7402 cells at 0.6 uM after 48 hrs by propidium iodide staining-based FACS analysis (reference value: 1.67 %); assay type: functional; method in brief: as §1
[40] = tested on: Bel-7402; test: Cell cycle arrest in human Bel7402 cells assessed as accumulation at G1 phase at 0.15 uM after 48 hrs by propidium iodide staining-based FACS analysis (reference value: 48.23 %); assay type: functional; method in brief: as §1
[41] = tested on: Bel-7402; test: Induction of apoptosis in human Bel7402 cells assessed as increase in Bax expression after 48 hrs by Western blotting analysis; assay type: functional, cell-based; method in brief: as §2
[42] = tested on: Bel-7402; test: Induction of mitochondrial membrane depolarization in human Bel7402 cells assessed as apoptotic cells after 48 hrs by JC-1 staining-based flow cytometry; assay type: functional, cell-based
Method in brief: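 In triplicate, Bel-7402 cells cultured overnight, then incubated with compound (0, 0.15, 0.3, […] as printed) or vehicle for 48 h, stained with the lipophilic cationic dye JC-1. Cells with collapsed mitochondrial membrane potential counted by flow cytometry.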

Structure (SMILES): C=C1C(=O)[C@@]23C(=O)O[C@H]4CCC(C)(C)[C@H]5[C@H](O)OC[C@@]45[C@@H]2CC[C@@H]1[C@H]3OC(=O)c1ccc(Cl)cc1
- Activity [1]: 8.8%
- Activity [2]: 50.28%
- Activity [3]: 1%
- viability at 0.6 µM [4]: 48.8%
- Activity [5]: Dose-dependent effect
- IC50 [6]: 280 nM
- Activity [7]: 15.1%
- Activity [8]: 38.72%
- Activity [9]: Dose-dependent effect
- Activity [10]: 14.8%
- Activity [11]: 28.76%
- Activity [12]: 20.17%
- Activity [13]: Dose-dependent effect
- viability at 0.3 µM [14]: 66.5%
- Activity [15]: 51.07%
- Activity [16]: 5.5%
- Activity [17]: 18.5%
- Activity [18]: 2.07%
- Activity [19]: Dose-dependent effect
- Activity [20]: 14.3%
- Activity [21]: Dose-dependent effect
- IC50 [22]: 870 nM
- Activity [23]: 29.24%
- IC50 [24]: 1220 nM
- Activity [25]: 22.4%
- Activity [26]: 0.7%
- viability at 0.15 µM [27]: 84.6%
- Activity [28]: Dose-dependent effect
- Activity [29]: 82.4%
- IC50 [30]: 240 nM
- Activity [31]: 33.3%
- Activity [32]: 54.4%
- Activity [33]: 28.1%
- Activity [34]: 14.86%
- Activity [35]: 20.48%
- Activity [36]: 50.5%
- Activity [37]: 0.3%
- Activity [38]: Dose-dependent effect
- Activity [39]: 31.97%
- Activity [40]: 46.18%
- Activity [41]: Dose-dependent effect
- Activity [42]: Dose-dependent effect

Structure (SMILES): C=C1C(=O)[C@@]23C(=O)O[C@H]4CCC(C)(C)[C@H]5[C@H](O)OC[C@@]45[C@@H]2CC[C@@H]1[C@H]3OC(=O)CC
- IC50 [6]: 1210 nM
- IC50 [22]: 1530 nM
- IC50 [24]: 1560 nM
- IC50 [30]: 1020 nM

Structure (SMILES): C=C1C(=O)[C@@]23C(=O)O[C@H]4CCC(C)(C)[C@H]5[C@H](O)OC[C@@]45[C@@H]2CC[C@@H]1[C@H]3OC(=O)c1ccc(C(F)(F)F)cc1
- IC50 [6]: 760 nM
- IC50 [22]: 1270 nM
- IC50 [24]: 960 nM
- IC50 [30]: 370 nM
